Screens (PubChem BioAssay)
SENP7 inh – SENP7 protease inhibition. inhibition, % at 5 µM. recombinant SENP7, Z-RLRGG-aminoluciferin luminescence, 40 min. 330,000 compounds, 1.5% hits;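 active means inhibition above about 50% at the single test dose, limit read from the data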;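 further: plate controls were DMSO with enzyme for no effect and no enzyme buffer wells for full effect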
SENP8 block-1 – SENP8 (human) protease inhibition | 360,000 compounds, 0.64% hits | recombinant SENP8, Nedd8 substrate fluorescence | Q96LD8 | inhibition, % at 20 µM; in the data active means inhibition mostly above about 40%, no sharp cut-off; inactive means mostly below about 27%
Apaf1 inhib – inhibitors of human Apaf-1 apoptosome; inhibition, % at 20 µM; O14727; 330,000 compounds, 0.71% hits; reconstituted apoptosome caspase-3 activity, DEVD-Rh110 fluorescence; AID 489030; active means inhibition of at least 40% at 20 µM;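 further: plate controls were DMSO wells for no effect and DEVD-CHO caspase inhibitor wells for full effect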
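Material: reconstituted apoptosome with Apaf-1, cytochrome c, caspase-9, procaspase-3, dATP. Technique: Rh110 fluorescence intensity. Buffer or medium: pH 7.5 Hepes buffer with CHAPS, BSA, DTT. Times: 30 min plus 50 min, RT.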
SENP6 block – blocks the human protease SENP6; Recombinant SENP6 catalytic domain, aminoluciferin luminescence; inhibition, % at 10 µM; 330,000 compounds, 1.8% hits; AID 2599;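 active means inhibition above about 50% at the single tested dose, limit read from the data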;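 further: plate controls were DMSO wells with enzyme for no effect and DMSO wells lacking enzyme for full effect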
Target sequence (Q9GZR1 628-1112 limits assumed): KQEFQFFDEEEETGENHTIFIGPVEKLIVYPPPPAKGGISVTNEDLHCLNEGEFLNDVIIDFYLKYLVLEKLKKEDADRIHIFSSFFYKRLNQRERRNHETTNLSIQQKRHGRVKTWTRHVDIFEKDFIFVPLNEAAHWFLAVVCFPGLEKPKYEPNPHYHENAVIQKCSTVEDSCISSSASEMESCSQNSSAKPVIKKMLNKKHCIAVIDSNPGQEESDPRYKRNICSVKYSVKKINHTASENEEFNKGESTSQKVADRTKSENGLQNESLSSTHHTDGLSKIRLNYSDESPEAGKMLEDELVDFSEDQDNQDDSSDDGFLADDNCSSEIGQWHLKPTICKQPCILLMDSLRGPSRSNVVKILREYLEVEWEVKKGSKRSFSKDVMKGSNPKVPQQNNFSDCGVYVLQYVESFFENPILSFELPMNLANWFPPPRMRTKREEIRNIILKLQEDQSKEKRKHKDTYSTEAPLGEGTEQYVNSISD
UBC13 polyUb – blocks human UBC13 polyubiquitin chain formation. P61088. AID 485273. TR-FRET. 330,000 compounds, 0.47% hits. inhibition, % at 20 µM; in the data active means inhibition above about 45%, passing the limit was not always enough
Target sequence (P61088 whole entry, looked up): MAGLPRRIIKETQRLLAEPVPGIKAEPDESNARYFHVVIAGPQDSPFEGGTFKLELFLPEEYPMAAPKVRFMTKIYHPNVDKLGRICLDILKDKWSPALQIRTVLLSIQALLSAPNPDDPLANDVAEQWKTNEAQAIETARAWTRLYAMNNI
SENP8 block-2 – blocks the human protease SENP8 | purified SENP8, Z-RLRGG-aminoluciferin cleavage, luminescence | inhibition, % at 10 µM | 330,000 compounds, 1.2% hits; in the data active means inhibition above about 50%
SENP8 conf – confirmation of human SENP8 protease inhibitors | shares compounds with SENP7 inh | Recombinant SENP8, Z-RLRGG-aminoluciferin luminescence, 60 min | inhibition, % at 12.5 µM | 6,200 compounds, 40% hits;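 active means mean inhibition across replicates above about 50%, limit read from the data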
SENP6 conf – human SENP6 inhibition, confirmed; inhibition, % at 12.5 µM; recombinant SENP6, Z-RLRGG-aminoluciferin luminescence; shares compounds with SENP7 inh; 6,200 compounds, 58% hits
SENP7 confirm – human SENP7 inhibition, confirmed. shares compounds with SENP7 inh. inhibition, % at 12.5 µM. 6,200 compounds, 69% hits. recombinant SENP7, Z-RLRGG-aminoluciferin luminescence, 40 min
Casp3 SENP sel – selectivity test for SENP inhibitors: human caspase-3 inhibition; shares compounds with SENP7 inh; purified caspase-3, Z-DEVD-aminoluciferin luminescence, 60 min; inhibition, % at 12.5 µM; 6,200 compounds, 60% hits;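 active means mean inhibition above about 50%, limit read from the data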;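 further: plate controls were enzyme with DMSO for no effect and wells without caspase-3 for full effect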
SENP luc ctr – counter-screen for SENP inhibitors: luminescence interference | 6,200 compounds, 39% hits | AID 488919 | inhibition, % at 12.5 µM | shares compounds with SENP7 inh | Pre-incubated SENP8/Z-RLRGG-aminoluciferin, luciferase luminescence interference;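 active means mean inhibition above about 50% when retested at one dose, limit read from the data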;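 further: plate controls were DMSO wells with completed reaction for no effect and substrate without enzyme for full effect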
Active calls of the source: *; i = inactive; x = no result shown. This is a sample that favours compounds with a hit; in the whole collection about 3.1% have one here.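 How the source made its calls, unless noted: active means mean inhibition above about 50% in the one-dose retest (limit read from the data); inactive means the rest.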

SMILES	SENP7 inh	SENP8 block-1	Apaf1 inhib	SENP6 block	UBC13 polyUb	SENP8 block-2	SENP8 conf	SENP6 conf	SENP7 confirm	Casp3 SENP sel	SENP luc ctr
O=[N+]([O-])c1c(NCCCO)cc(Sc2nc3ccccc3s2)c2nonc12	80*	26	98*	82*	-67	91*	7	13	0	-3	0
N=C1/C(=C/c2cccs2)C(=O)N=C2SN=C(SCc3ccccc3)N12	19	27	5	66*	-17	29	47	59*	31	15	33
O=C(CS(=O)(=O)c1ccccc1)c1ccc2c(c1)OCCO2	51*	4	4	57*	-1	34	63*	60*	86*	82*	65*
O=C(/C=C/c1ccccc1Cl)Nc1ccncc1	30	25	-2	62*	5	35	26	21	68*	29	58*
N/C(=N\OC(=O)/C=C/c1ccccc1)c1cccnc1	14	7	-4	-27	5	-3	x	x	x	x	x
O=C(COC(=O)c1ccc([N+](=O)[O-])s1)Nc1cccc(S(=O)(=O)NC2=NCCCCC2)c1	37	19	20	65*	-13	61*	80*	87*	45	10	1
O=[N+]([O-])c1ccc(/C=N/N=C/c2ccc([N+](=O)[O-])o2)o1	x	37	x	x	x	x	x	x	x	x	x
Fc1cccc(CCN2CCNC[C@@H]2Cc2ccccc2)c1	15	15	4	-12	-11	-14	x	x	x	x	x
O=C(Nc1ccc(OCc2ccccc2)cc1)Nc1nnc([C@H]2C[C@H](O)[C@@H](CO)O2)s1	x	11	x	x	x	x	x	x	x	x	x
Cc1ccc(N2C(=O)c3ccc(N)cc3C2=O)cc1C	51*	-88	7	65*	6	40	63*	60*	86*	54*	63*
O=Cc1ccc(-c2nc3ccccc3s2)o1	80*	-358	6	63*	1	70*	-3	70*	87*	82*	23
CC(/C=N\NC(=O)c1cc(C)oc1C)=C\c1ccccc1	82*	14	6	-14	-7	72*	14	19	24	25	7
COc1ccc(C2=C(N)c3ccccc3C2=O)cc1	-26	23	-3	54*	-169	37	52*	49	83*	73*	8
COc1cc(C(=O)N2CCCCC2c2cc(C(=O)Nc3ccccc3Cl)no2)cc(OC)c1C (stereo not drawn)	x	3	x	x	x	x	x	x	x	x	x
S=C(Nc1ccccc1)c1ccccn1	59*	30	8	64*	4	54*	13	42	83*	59*	46
COCC(=O)N[C@H]1CC[C@@H](CC(=O)NCc2ccccc2OC)O[C@@H]1CO	x	30	x	x	x	x	x	x	x	x	x
Cc1ccc(C(=O)CC2SC(N)=NC2=O)cc1 (stereo not drawn)	77*	-23	-6	2	1	3	-7	-2	3	1	-7
O=C(C[n+]1cccc(/C=N/O)c1)NC(=O)Nc1ccccc1	x	5	x	x	x	x	x	x	x	x	x
C[C@@H](CN1C2=NC[C@H](Cc3ccc(O)cc3)N2C[C@H]1Cc1ccc(O)cc1)NC(=O)CCC1CCCCC1	-4	15	3	-12	44	3	x	x	x	x	x
O=C(/C=C/c1ccccc1)n1cnnc1SC/C=C/c1ccccc1	29	13	4	59*	-10	8	39	48	68*	32	38
O=C(NCc1ccc(Cl)c(Cl)c1)c1cc(C2CCCCN2C(=O)c2ccccn2)on1 (stereo not drawn)	x	2	x	x	x	x	x	x	x	x	x
Cc1ccc(CNCCCn2cnc3c(OCc4ccccc4)ncnc32)o1	x	4	x	x	x	x	x	x	x	x	x
COc1cccc(-c2cc(C(=O)N3CCCCCC3)no2)c1	45	13	10	67*	-1	48	62*	61*	85*	62*	49
CCCC(=O)N/C(N)=N/c1nc(C)c2cc(C)ccc2n1	-4	-125	-10	-5	6	4	x	x	x	x	x
CCN(Cc1cc2ccccc2[nH]c1=O)C(=O)C1CCCCC1	-1	-53	17	-3	1	3	x	x	x	x	x
SMILES	SENP7 inh	SENP8 block-1	Apaf1 inhib	SENP6 block	UBC13 polyUb	SENP8 block-2	SENP8 conf	SENP6 conf	SENP7 confirm	Casp3 SENP sel	SENP luc ctr
O=C(Nc1ccc2c(c1)C(=O)NC2=O)c1ccc(Cl)s1	-23	-402	-15	-22	-2	-13	x	x	x	x	x
COc1cc(OCc2ccccc2)c(CC(=O)O)c([N+](=O)[O-])c1	x	19	x	x	x	x	x	x	x	x	x
N/C(=N\OC(=O)/C=C/c1ccccc1)c1ccc(Cl)cc1	11	11	0	-12	-7	-12	x	x	x	x	x
CCOc1ccccc1NC(=O)Nc1ccc2c(c1)CCC2	53*	11	21	69*	7	47	53*	68*	87*	36	48
OCC[C@@H]1C[C@H](O)[C@@H](O)[C@@]2(OCCCc3cc(Cl)ccc32)O1	x	19	x	x	x	x	x	x	x	x	x
CCCSc1cc(NCCOC(=O)CCC)c([N+](=O)[O-])c2nonc12	9	20	15	12	-9	-2	x	x	x	x	x
CC(=O)NCc1ccc(-c2nc3ccccc3s2)cc1	72*	-100	-5	80*	-2	64*	1	59*	87*	77*	30
CC(=C/c1ccccc1)/C=N/NC(=O)c1ccccn1	81*	-36	-4	69*	-6	61*	72*	71*	92*	85*	73*
COc1ccc(-n2nnnc2C(c2cccc3ccccc23)N2CCN(C/C=C/c3ccccc3)CC2)cc1 (stereo not drawn)	x	11	x	x	x	x	x	x	x	x	x
Cc1ccccc1-c1nnc(-c2ccc(Br)cc2)o1	67*	2	15	75*	18	33	14	13	22	30	7
CCC(c1nnnn1-c1c(C)cccc1C)N1CCCN(Cc2ccc(F)cc2)CC1 (stereo not drawn)	x	18	x	x	x	x	x	x	x	x	x
Cc1occc1C(=O)N/N=C/c1ccc(Br)s1	88*	2	7	88*	-5	81*	-8	78*	95*	89*	53*
Oc1ccc(C[C@H]2CNCCN2CCC23CC4CC(CC(C4)C2)C3)cc1	-2	26	24	-1	38	-2	x	x	x	x	x
